Experimental data pooled from the literature.
Compare with care: the assays were run in different laboratories.
Read-out: cell growth or viability

SMILES	cell line	test	conditions	IC50
NCCCOc1cc(NC(=O)c2cc(Cl)cc(C(=O)Nc3cc(OCCCN)c4ccccc4n3)n2)nc2ccccc12	U2OS	ATP luminescence	72 h	0.3 µM
CC[C@@H](C)[C@H](N)C(=O)N1Cc2ccccc2C1	SKM-1	ATP luminescence	48 h	0.181 µM
FC(F)(F)c1ccc(C(c2c[nH]c3ccccc23)c2c[nH]c3ccccc23)cc1	U2OS	ATP luminescence	22 h	12.6 µM
NCCOc1cc(NC(=O)c2cc(OCc3c[nH]nn3)cc(C(=O)Nc3cc(OCCN)c4ccccc4n3)n2)nc2ccccc12	U2OS	ATP luminescence	72 h	> 40 µM
CC(C)[C@H](N)C(=O)N1CCC[C@H]1B(O)O	NB-4	ATP luminescence	48 h	0.1 µM
CCCCc1ccc2[nH]c(NC(=O)OC)nc2c1	SCC-9	CCK-8	72 h	0.0769 µM
COc1ccc(O)c(/C=N/c2nc(SC)nn2-c2ccc(C(=O)O)cc2)c1	RPE-1	MTT	–	35.2 µM
CC(=O)Oc1ccc2c(c1)C(C)=CC(C)(C)N2Cc1ccccc1	PLC5	MTT	72 h	18 µM
COc1cc(-c2ncn(/C=C\C(=O)OC(C)C)n2)cc(C(F)(F)F)c1	HEL	–	72 h	0.104 µM
N[C@@H](CC(=O)N1CCN(C(c2ccc(F)cc2)c2ccc(F)cc2)CC1)C(=O)N1Cc2ccccc2C1	NB-4	ATP luminescence	48 h	1.33 µM
Nc1nc(Oc2ccccc2)nn1-c1ccc(C(=O)O)cc1	RPE-1	MTT	–	25.7 µM
C#CCOc1cc(C(=O)Nc2cc(OCCN)c3ccccc3n2)nc(C(=O)Nc2cc(OCCN)c3ccccc3n2)c1	U2OS	ATP luminescence	72 h	4.9 µM
CSc1nc(/N=C/c2cc(C)ccc2O)n(-c2ccc(C(=O)O)cc2)n1	RPE-1	MTT	–	36 µM
NCCCOc1cc(NC(=O)c2cc(OCc3c[nH]nn3)cc(C(=O)Nc3cc(OCCCN)c4ccccc4n3)n2)nc2ccccc12	U2OS	ATP luminescence	72 h	> 40 µM
C[S@@+]([O-])CCCCN=C=S	Hepa-1c1c7	–	–	15.2 µM
CSc1nc(/N=C/c2cc(Br)ccc2O)n(-c2ccc(C(=O)O)cc2)n1	RPE-1	MTT	–	37.6 µM
O=C(Nc1cc(OCCN2CCCC2)c2ccccc2n1)c1cc(OCCN2CCCC2)cc(C(=O)Nc2cc(OCCN3CCCC3)c3ccccc3n2)n1	U2OS	ATP luminescence	72 h	2.1 µM
CC(C)C[C@H](NC(=O)[C@H](Cc1ccccc1)NC(=O)c1cnccn1)B(O)O	U2OS	ATP luminescence	–	0.011 µM
COc1nc(OCc2cccc(-c3ccccc3)c2C)ccc1CNCCNC(C)=O	HCT-8	MTT	–	3.9 µM
CN(C)CCCOc1cc(NC(=O)c2cc(Cl)cc(C(=O)Nc3cc(OCCCN(C)C)c4ccccc4n3)n2)nc2ccccc12	U2OS	ATP luminescence	72 h	1.8 µM
CSc1nc(/N=C/c2ccc(O)cc2)n(-c2ccc(C(=O)O)cc2)n1	RPE-1	MTT	–	39.1 µM
COc1cc(Nc2nccc(-c3cnn4nc(OC)ccc34)n2)cc(C(F)(F)F)c1	U2OS	ATP luminescence	–	0.39 µM
